This note sets out measurements from ChEMBL document CHEMBL1649161, “Pharmacokinetics of EDP-420 after ascending single oral doses in healthy adult volunteers” (Antimicrob Agents Chemother, 2009).

Data set [1] in a line: Elimination rate constant in healthy human plasma at 800 mg, po administered as single dose measured after 120 hrs. It counts as ADME, organism-based.
A short description of data set [2]: AUC (0 to infinity) in healthy human plasma at 100 mg, po administered as single dose measured after 120 hrs. It counts as ADME, organism-based. On the set-up: dose 100 mg, route oral, time infinity. The essentials: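 Healthy adults (6 per dose group) received a single oral suspension after an 8-h fast, with food withheld 4 h. EDTA blood was drawn predose to 120 h. Plasma was protein-precipitated with ACN and assayed by LC-MS/MS (clarithromycin internal standard; range 1–1,000 ng/ml). AUC0-last was computed by linear-up/log-down trapezoid; AUC0-∞ added Clast/λz. Values are noncompartmental means.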

The next data set has as its system Homo sapiens. The data set is described as follows: Toxicity in healthy human assessed as changes in ECG parameters signs at 100 to 1200 mg, po administered as single dose. The class given is organism-based. The conditions noted are these: in vivo.

Each structure is given as a SMILES string.

What is called AUC(0-inf) is total exposure, with the tail of the curve extrapolated. The compound `CC[C@H]1OC(=O)[C@H](C)C(=O)[C@H](C)[C@@H](O[C@@H]2O[C@H](C)C[C@H](N(C)C)[C@H]2O)[C@@]2(C)C[C@@H](C)/C(=N\C(C)=O)[C@H](C)[C@@H](OC/C(=N\OCc3ccc(-n4cccn4)nc3)CO2)[C@]1(C)O` [MODITHROMYCIN] had a k el at 120 h in data set [1] of 1.09e-05 s⁻¹. This compound also came in with an AUC(0-inf) in data set [2] of 3430 ng·h/mL. The Activity entry in the data set on Homo sapiens is on record as “Non-toxic”.
